Where “and” joins values, the source holds several entries; their conditions need not be identical. Equal entries are not always repeated.
System: Fibroblast
Assay: Multiplex assay against human fibroblast
Type: toxicity, cell-based
Method in brief: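 Four dyes were applied at seeding to live cells: Hoechst33342, BioTracker Green Microtubule Cytoskeleton Dye, MitoTracker Red and Annexin V Alexa Fluor 680. Imaging after compound addition used a CQ1 microscope at 37°C and 5% CO2. CellPathfinder machine-learning gating then sorted cells into Hoechst high-intensity objects or normal cells, normal cells into healthy, pyknosed or fragmented nuclei, and pyknosed cells into mitotic or apoptotic, with tubulin, mitochondrial-mass and membrane-permeability phenotypes given as per cents of healthy-nucleus cells.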

[1] = 12 h, 1 µM, compound concentration 1 uM
[2] = 12 h, 10 µM, compound concentration 10 uM
[3] = 24 h, 1 µM, compound concentration 1 uM
[4] = 24 h, 10 µM, compound concentration 10 uM
[5] = 48 h, 1 µM, compound concentration 1 uM
[6] = 48 h, 10 µM, compound concentration 10 uM

Compound: CCC(=N\O)/C(C)=C/c1ccc(F)cc1 [A-079]
- Population Apoptotic (%) [1]: 15.91% and 23.08%
- Population Fragmented Nuclei (%) [1]: 8.18% and 2.86%
- Population Healthy Nuclei (%) [1]: 71.82% and 82.29%
- Population Hoechst High Intensity Objects (%) [1]: 0%
- Population Membrane Permeable-Phenotype (%) [1]: 3.16% and 4.86%
- Population Mitochondria Different-Phenotype (%) [1]: 3.16% and 9.72%
- Population Mitotic Cells (%) [1]: 84.09% and 76.92%
- Population Normal (%) [1]: 100%
- Population Pyknosed Nuclei (%) [1]: 20% and 14.86%
- Population Tubulin-Different-Phenotype (%) [1]: 10.13% and 14.58%
- Total Cell Count [1]: 220 and 175
- Population Apoptotic (%) [2]: 11.32% and 27.78%
- Population Fragmented Nuclei (%) [2]: 6.99% and 5.71%
- Population Healthy Nuclei (%) [2]: 64.52% and 81.43%
- Population Hoechst High Intensity Objects (%) [2]: 0%
- Population Membrane Permeable-Phenotype (%) [2]: 5.83% and 7.02%
- Population Mitochondria Different-Phenotype (%) [2]: 5% and 9.65%
- Population Mitotic Cells (%) [2]: 88.68% and 72.22%
- Population Normal (%) [2]: 100%
- Population Pyknosed Nuclei (%) [2]: 28.49% and 12.86%
- Population Tubulin-Different-Phenotype (%) [2]: 13.33% and 21.93%
- Total Cell Count [2]: 186 and 140
- Population Apoptotic (%) [3]: 15.15% and 10.53%
- Population Fragmented Nuclei (%) [3]: 10% and 1.7%
- Population Healthy Nuclei (%) [3]: 75.65% and 87.5%
- Population Hoechst High Intensity Objects (%) [3]: 0%
- Population Membrane Permeable-Phenotype (%) [3]: 2.3% and 3.25%
- Population Mitochondria Different-Phenotype (%) [3]: 2.87% and 6.49%
- Population Mitotic Cells (%) [3]: 84.85% and 89.47%
- Population Normal (%) [3]: 100%
- Population Pyknosed Nuclei (%) [3]: 14.35% and 10.8%
- Population Tubulin-Different-Phenotype (%) [3]: 10.92% and 9.74%
- Total Cell Count [3]: 230 and 176
- Population Apoptotic (%) [4]: 17.14% and 20.83%
- Population Fragmented Nuclei (%) [4]: 8.85% and 6.62%
- Population Healthy Nuclei (%) [4]: 72.92% and 77.48%
- Population Hoechst High Intensity Objects (%) [4]: 0%
- Population Membrane Permeable-Phenotype (%) [4]: 10.71% and 3.42%
- Population Mitochondria Different-Phenotype (%) [4]: 7.86% and 4.27%
- Population Mitotic Cells (%) [4]: 82.86% and 79.17%
- Population Normal (%) [4]: 100%
- Population Pyknosed Nuclei (%) [4]: 18.23% and 15.89%
- Population Tubulin-Different-Phenotype (%) [4]: 19.29% and 19.66%
- Total Cell Count [4]: 192 and 151
- Population Apoptotic (%) [5]: 46.15% and 36.36%
- Population Fragmented Nuclei (%) [5]: 10.24% and 4.69%
- Population Healthy Nuclei (%) [5]: 84.65% and 89.58%
- Population Hoechst High Intensity Objects (%) [5]: 0%
- Population Membrane Permeable-Phenotype (%) [5]: 0.47% and 4.65%
- Population Mitotic Cells (%) [5]: 53.85% and 63.64%
- Population Normal (%) [5]: 100%
- Population Pyknosed Nuclei (%) [5]: 5.12% and 5.73%
- Total Cell Count [5]: 254 and 192
- Population Apoptotic (%) [6]: 20% and 36.36%
- Population Fragmented Nuclei (%) [6]: 12.33% and 5.62%
- Population Healthy Nuclei (%) [6]: 80.82% and 87.5%
- Population Hoechst High Intensity Objects (%) [6]: 0%
- Population Membrane Permeable-Phenotype (%) [6]: 1.69% and 6.43%
- Population Mitotic Cells (%) [6]: 80% and 63.64%
- Population Normal (%) [6]: 100%
- Population Pyknosed Nuclei (%) [6]: 6.85% and 6.88%
- Population Tubulin-Different-Phenotype (%) [6]: 6.78% and 17.86%
- Total Cell Count [6]: 219 and 160

Reference: ChEMBL document CHEMBL5724801, “EUbOPEN Chemogenomics Library - Multiplex” (2024)
